According to publication PMC4889517 (Nanomedicine : nanotechnology, biology, and medicine, 2016):
“Also recorded” adds a separate entry of the source.

Columns and labels:
[1] = system: PC-3 cell tumor xenografts; test: TUNEL assay of apoptosis in tumor xenograft sections; type: in vivo, athymic nude mice; settings: 5 mg/kg i.p., 2 days/week, day 25
In short: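 PC-3 xenografts were collected on day 25, after 18 days of i.p. dosing twice weekly at 5 mg/kg, with DMSO and empty liposome controls. Frozen sections were fixed in 2% paraformaldehyde (4°C, 30 min) and permeabilized in ethanol:acetic acid 2:1. They were labeled with fluorescein-12-dUTP by terminal deoxynucleotidyl transferase and counterstained with DAPI. TUNEL-positive cells were counted by fluorescence microscopy (n = 4).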

MCF-7 = test: MTT staining cytotoxicity, MCF-7; type: cell-based, human; settings: read-out: IC50 (MTT)
[2] = Body weight of tumor bearing mice; type: in vivo, athymic nude mice; settings: 5 mg/kg i.p., 2 days/week, after 25 days
In short: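 Athymic nude mice carried SC PC-3 xenografts and were dosed i.p. twice weekly from day 7. Groups were free or liposomal test compound at 5 mg/kg, DMSO, or empty liposomes. Body weight was recorded on day 25 after implantation, which was day 18 of treatment. Mean ± SEM.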

[3] = system: PC-3 cell tumor xenografts; test: In vivo prostate tumor xenograft growth; parameters: species or system athymic nude mice; settings: 5 mg/kg i.p., 2 days/week from day 7 to day 25
In short: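 Male athymic nude mice, 6-8 weeks old (n = 5-6), received 3 million PC-3 cells in sterile saline SC. From day 7, dosing was i.p. twice weekly: free or sterically stabilized liposomal test compound at 5 mg/kg, with DMSO or empty liposome controls. Calipers were used on days 7, 14, 21 and 25, with volume = ½[length × width²]. Tumors were excised and weighed on day 25.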

DU-145 cells = test: MTT staining cytotoxicity, DU-145; type: cell-based, human
In short: (§1)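 Cells were seeded at 5 × 10⁴ cells/ml (DU-145 in EMEM, LNCaP in RPMI, 10% FBS) and allowed to attach for 24 h. Free test compound was given at 1.56–50 μM, with DMSO and empty liposome controls, for 24, 48 or 72 h. MTT (0.25 mg/ml final) was added for 2 h at 37°C, formazan dissolved in DMSO, and absorbance read at 590 nm. IC50 came from the concentration-effect curve. Triplicates, n = 3.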

MDA-231 = test: MTT staining cytotoxicity, MDA-231; type: cell-based, human; settings: read-out: IC50 (MTT)
PC-3 cells = test: Annexin V and PI staining by flow cytometry; type: cell-based, human; settings: PC-3, 48 hr; free IPA-3 20-30 μM
In short: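 PC-3 cells (F12K, 10% FBS, 37°C, 5% CO₂) were grown 24 h, then exposed to free test compound, liposomal test compound or empty liposomes. After treatment they were PBS-washed twice and stained for 10 min with annexin V-FITC and PI in HEPES binding buffer (140 mM NaCl, 1.8 mM CaCl2, pH 7.4). Cells were washed three times, scraped off, and 10,000 events counted by flow cytometry. Mean ± SEM of percent stained cells.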

[4] = system: human prostate cancer PC-3, LNCaP and DU-145 cells; test: MTT staining cytotoxicity in prostate cancer cell lines; type: cell-based; settings: concentrations of 5-30 μM; 24, 48, 72 hrs
LNCaP cells = test: MTT staining cytotoxicity, LNCaP; type: cell-based, human; settings: read-out: IC50 (MTT)
In short: as §1

[5] = free form, rapid metabolism ref 10; cited from earlier work
prostate tumor xenograft = settings: daily administration ref 8; cited from earlier work

What does the source list for Oc1ccc2ccccc2c1SSc1c(O)ccc2ccccc12 [IPA-3]?
number of apoptotic (TUNEL positive) cells per field compared to control groups [1]: significant increases; IC50 (MCF-7): 25 µM; effect on body weight of mice [2]: no significant effect; PC-3 cell tumor xenograft growth [3]: ineffective; also recorded: did not have a significant effect; susceptibility to toxicity (MTT staining) (DU-145 cells; DU-145 compared to PC-3 and LNCaP cells): less susceptible; IC50 (DU-145 cells; read-out: IC50 (MTT), DU-145): ~32 µM; IC50 (MDA-231): 8 µM; percent cells staining positive for annexin V alone (PC-3 cells): significantly increased; percent cells staining positive for both annexin V and PI (PC-3 cells): significantly increased; effect on MTT staining [4]: concentration- and time-dependent decreases in MTT staining; IC50 (LNCaP cells): 10 µM; half-life in vivo [5]: very short; prostate tumor xenograft growth (prostate tumor xenograft): reduced
